This passage reports MIC and survival results from ChEMBL document CHEMBL3994615, “Design, synthesis and antibacterial evaluation of novel pleuromutilin derivatives possessing piperazine linker” (2017).

Structures are written as SMILES. Values after ≈ are worked out from the molar mass of the structure shown.

Holding throughout (format): functional
The subject of experiment [1] is Staphylococcus aureus. Description: Antibacterial activity against methicillin-resistant Staphylococcus aureus ATCC 43300 after overnight incubation by broth dilution method. The procedure, abridged:
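CLSI broth dilution MIC in Mueller-Hinton broth. Compounds were dissolved in methanol, diluted in broth, and tested over a two-fold range, with final methanol 1.25% in the top well. Inoculum was colonies in saline after 18–24 h growth at 37 °C in 5% CO2. Plates ran 24 h at 37 °C. MIC was the lowest concentration preventing visible growth. Duplicate wells, drug-free and solvent controls.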
A general note: Broth dilution looks for growth in wells or tubes with falling amounts of substance.

A further experiment relates to Enterococcus faecalis. The experiment can be described thus: Antibacterial activity against Enterococcus faecalis ATCC 29212 after overnight incubation by broth dilution method. A digest of the protocol: (§1)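 CLSI broth microdilution MIC. Compounds dissolved in methanol, diluted to working solution in Brain Heart Infusion broth. Organisms recovered in broth 18–24 h at 37 °C, 5% CO2; inoculum from colonies suspended in saline. Test range 0.016–32 (final), incubated 24 h at 37 °C. MIC taken as the lowest concentration inhibiting visible growth. Run in duplicate with drug-free and solvent-blank columns; final methanol 1.25%.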

Experiment [2] concerns Staphylococcus aureus. The experiment can be described thus: Antibacterial activity against Staphylococcus aureus ATCC 29213 after overnight incubation by broth dilution method. A digest of the protocol: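 CLSI broth microdilution MIC. Compounds dissolved in methanol, diluted to working solution in Mueller-Hinton broth. Strain recovered in broth 18–24 h at 37 °C, 5% CO2; colonies suspended in saline for inoculum. Final test range 0.016–32, plates incubated 24 h at 37 °C. MIC read as the lowest concentration preventing visible growth. Duplicates, with drug-free and solvent-blank columns; final methanol 1.25%.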

The test system of experiment [3] is Staphylococcus aureus. Description: Antibacterial activity against methicillin-resistant Staphylococcus aureus ATCC 43300 infected in neutropenic mouse assessed as mouse survival rate at 40 mg/kg, iv administered 1 hr post infection relative to control. To be noted: ATCC 43300, iv. A digest of the protocol:
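Female ICR mice (23–25 g) were made neutropenic with cyclophosphamide ip, 150 mg/kg 4 days and 100 mg/kg 1 day before infection. They were infected ip with 0.5 mL of ~10⁷ CFU/mL MRSA, then given compound iv at 40 mg/kg 1 h post-infection, with tiamulin given the same way as comparator. 10 mice per group; survival recorded.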

A further experiment relates to Enterococcus faecium. The experiment can be described thus: Antibacterial activity against Enterococcus faecium ATCC 35667 after overnight incubation by broth dilution method. A digest of the protocol:
as §1

As to `C=C[C@]1(C)C[C@@H](OC(=O)CSCCN(CC)CC)[C@]2(C)[C@H](C)CC[C@]3(CCC(=O)[C@H]32)[C@@H](C)[C@@H]1O` [TIAMULIN], the MIC was 0.125 µg/mL (≈ 0.253 µM) against Staphylococcus aureus [1], 2 µg/mL (≈ 4.05 µM) against Enterococcus faecalis, 0.5 µg/mL (≈ 1.01 µM) against Staphylococcus aureus [2] and greater than 32 µg/mL in the experiment with Enterococcus faecium. Also, in the experiment on Staphylococcus aureus [3], the survival at 40 mg/kg was 10%.
Turning to `C=C[C@]1(C)C[C@@H](OC(=O)CN2CCN(C(=O)CN3CCN(c4ccc(C)cc4)CC3)CC2)[C@]2(C)[C@H](C)CC[C@]3(CCC(=O)[C@H]32)[C@@H](C)[C@@H]1O`, the MIC is 0.125 µg/mL (≈ 0.189 µM) with Staphylococcus aureus [1], 2 µg/mL (≈ 3.02 µM) in the experiment with Enterococcus faecalis, 0.25 µg/mL (≈ 0.377 µM) in the experiment with Staphylococcus aureus [2] and greater than 32 µg/mL with Enterococcus faecium.
For `C=C[C@]1(C)C[C@@H](OC(=O)CN2CCN(C(=O)CN3CCN(c4cccc([N+](=O)[O-])c4)CC3)CC2)[C@]2(C)[C@H](C)CC[C@]3(CCC(=O)[C@H]32)[C@@H](C)[C@@H]1O` the same measures were 0.0625 µg/mL (≈ 0.0901 µM), 2 µg/mL (≈ 2.88 µM), 0.25 µg/mL (≈ 0.36 µM) and greater than 32 µg/mL.
On the same counts, the results for `C=C[C@]1(C)C[C@@H](OC(=O)CN2CCN(C(=O)CN3CCN(c4ccccc4Cl)CC3)CC2)[C@]2(C)[C@H](C)CC[C@]3(CCC(=O)[C@H]32)[C@@H](C)[C@@H]1O` are 0.015 µg/mL (≈ 0.022 µM), 4 µg/mL (≈ 5.85 µM), 0.5 µg/mL (≈ 0.732 µM) and greater than 32 µg/mL.
Consider `C=C[C@]1(C)C[C@@H](OC(=O)CN2CCN(C(=O)CN3CCN(c4ccc(OC)cc4)CC3)CC2)[C@]2(C)[C@H](C)CC[C@]3(CCC(=O)[C@H]32)[C@@H](C)[C@@H]1O`, for which the MIC with Staphylococcus aureus [1] was 0.25 µg/mL (≈ 0.368 µM); against Enterococcus faecalis, 2 µg/mL (≈ 2.95 µM); in the experiment with Staphylococcus aureus [2] it was 0.5 µg/mL (≈ 0.736 µM); in the experiment on Enterococcus faecium, greater than 32 µg/mL.
Take `C=C[C@]1(C)C[C@@H](OC(=O)CN2CCN(C(=O)CN3CCN(c4ccc(Cl)cc4)CC3)CC2)[C@]2(C)[C@H](C)CC[C@]3(CCC(=O)[C@H]32)[C@@H](C)[C@@H]1O`: the MIC was 0.015 µg/mL (≈ 0.022 µM) with Staphylococcus aureus [1], 2 µg/mL (≈ 2.93 µM) in the experiment on Enterococcus faecalis, 0.125 µg/mL (≈ 0.183 µM) against Staphylococcus aureus [2] and greater than 32 µg/mL against Enterococcus faecium. In addition, the survival at 40 mg/kg with Staphylococcus aureus [3] came out at 50%.
Take `C=C[C@]1(C)C[C@@H](OC(=O)CN2CCN(C(=O)CN3CCN(c4ccccc4[N+](=O)[O-])CC3)CC2)[C@]2(C)[C@H](C)CC[C@]3(CCC(=O)[C@H]32)[C@@H](C)[C@@H]1O`: the MIC was 0.0625 µg/mL (≈ 0.0901 µM) against Staphylococcus aureus [1], 2 µg/mL (≈ 2.88 µM) against Enterococcus faecalis, 0.0625 µg/mL (≈ 0.0901 µM) against Staphylococcus aureus [2] and greater than 32 µg/mL against Enterococcus faecium.
For the compound `C=C[C@]1(C)C[C@@H](OC(=O)CSC(C)(C)CNC(=O)[C@H](N)C(C)C)[C@]2(C)[C@H](C)CC[C@]3(CCC(=O)[C@H]32)[C@@H](C)[C@@H]1O` [VALNEMULIN], the minimum inhibitory concentration (MIC) is 0.03 µg/mL (≈ 0.0531 µM) in the experiment on Staphylococcus aureus [1], 1 µg/mL (≈ 1.77 µM) in the experiment with Enterococcus faecalis, 0.125 µg/mL (≈ 0.221 µM) with Staphylococcus aureus [2] and greater than 32 µg/mL in the experiment with Enterococcus faecium.
On the same counts, the results for `C=C[C@]1(C)C[C@@H](OC(=O)CN2CCN(C(=O)CN3CCN(c4ccccc4OC)CC3)CC2)[C@]2(C)[C@H](C)CC[C@]3(CCC(=O)[C@H]32)[C@@H](C)[C@@H]1O` are 0.5 µg/mL (≈ 0.736 µM), 4 µg/mL (≈ 5.89 µM), 0.5 µg/mL (≈ 0.736 µM) and greater than 32 µg/mL.
As to `C=C[C@]1(C)C[C@@H](OC(=O)CN2CCN(C(=O)CN3CCN(c4ccccc4)CC3)CC2)[C@]2(C)[C@H](C)CC[C@]3(CCC(=O)[C@H]32)[C@@H](C)[C@@H]1O`, the minimal inhibitory concentration (MIC) is 0.125 µg/mL (≈ 0.193 µM) in the experiment with Staphylococcus aureus [1], 4 µg/mL (≈ 6.16 µM) in the experiment with Enterococcus faecalis, 0.25 µg/mL (≈ 0.385 µM) against Staphylococcus aureus [2] and greater than 32 µg/mL against Enterococcus faecium.
`C=C[C@]1(C)C[C@@H](OC(=O)CN2CCN(C(=O)CCl)CC2)[C@]2(C)[C@H](C)CC[C@]3(CCC(=O)[C@H]32)[C@@H](C)[C@@H]1O`: the MIC against Staphylococcus aureus [1], against Enterococcus faecalis, with Staphylococcus aureus [2] and in the experiment on Enterococcus faecium was greater than 32 µg/mL throughout.
Regarding `C=C[C@]1(C)C[C@@H](OC(=O)CN2CCNCC2)[C@]2(C)[C@H](C)CC[C@]3(CCC(=O)[C@H]32)[C@@H](C)[C@@H]1O`, the minimum inhibitory concentration (MIC) in the experiment on Staphylococcus aureus [1] is 1 µg/mL (≈ 2.24 µM); in the experiment on Enterococcus faecalis, 8 µg/mL (≈ 17.9 µM); in the experiment on Staphylococcus aureus [2] it was 2 µg/mL (≈ 4.48 µM); with Enterococcus faecium, greater than 32 µg/mL.
As for `C=C[C@]1(C)C[C@@H](OC(=O)CS[C@@H]2C[C@H]3CC[C@@H](C2)N3C)[C@]2(C)[C@H](C)CC[C@]3(CCC(=O)[C@H]32)[C@@H](C)[C@@H]1O` [RETAPAMULIN], the minimal inhibitory concentration (MIC) against Staphylococcus aureus [1] was 0.0625 µg/mL (≈ 0.121 µM); with Staphylococcus aureus [2], 0.0625 µg/mL (≈ 0.121 µM); with Enterococcus faecium, greater than 32 µg/mL.
Regarding `C=C[C@]1(C)C[C@@H](OC(=O)CO)[C@]2(C)[C@H](C)CC[C@]3(CCC(=O)[C@H]32)[C@@H](C)[C@@H]1O` [PLEUROMULIN], the minimum inhibitory concentration (MIC) is 2 µg/mL (≈ 5.28 µM) against Staphylococcus aureus [1], 16 µg/mL (≈ 42.3 µM) against Enterococcus faecalis, 8 µg/mL (≈ 21.1 µM) with Staphylococcus aureus [2] and greater than 32 µg/mL against Enterococcus faecium.
For `C=C[C@]1(C)C[C@@H](OC(=O)CN2CCN(C(=O)CN3CCN(C)CC3)CC2)[C@]2(C)[C@H](C)CC[C@]3(CCC(=O)[C@H]32)[C@@H](C)[C@@H]1O` the same measures were 0.125 µg/mL (≈ 0.213 µM), 2 µg/mL (≈ 3.41 µM), 0.5 µg/mL (≈ 0.852 µM) and greater than 32 µg/mL.
For `C=C[C@]1(C)C[C@@H](OC(=O)CN2CCN(C(=O)CN3CCN(c4cccc(OC)c4)CC3)CC2)[C@]2(C)[C@H](C)CC[C@]3(CCC(=O)[C@H]32)[C@@H](C)[C@@H]1O` the same measures were 0.25 µg/mL (≈ 0.368 µM), 2 µg/mL (≈ 2.95 µM), 0.25 µg/mL (≈ 0.368 µM) and greater than 32 µg/mL.
Regarding `C=C[C@]1(C)C[C@@H](OC(=O)CN2CCN(C(=O)CN3CCN(c4cccc(C)c4)CC3)CC2)[C@]2(C)[C@H](C)CC[C@]3(CCC(=O)[C@H]32)[C@@H](C)[C@@H]1O`, the MIC in the experiment with Staphylococcus aureus [1] is 0.25 µg/mL (≈ 0.377 µM); with Enterococcus faecalis, 4 µg/mL (≈ 6.03 µM); in the experiment with Staphylococcus aureus [2], 0.5 µg/mL (≈ 0.754 µM); in the experiment with Enterococcus faecium, greater than 32 µg/mL.
For `C=C[C@]1(C)C[C@@H](OC(=O)CN2CCN(C(=O)CN3CCN(c4ccc([N+](=O)[O-])cc4)CC3)CC2)[C@]2(C)[C@H](C)CC[C@]3(CCC(=O)[C@H]32)[C@@H](C)[C@@H]1O` the same measures were 0.015 µg/mL (≈ 0.0216 µM), 1 µg/mL (≈ 1.44 µM), 0.125 µg/mL (≈ 0.18 µM) and greater than 32 µg/mL.
On the same counts, the results for `C=C[C@]1(C)C[C@@H](OC(=O)CN2CCN(C(=O)CN3CCN(c4ccc(O)cc4)CC3)CC2)[C@]2(C)[C@H](C)CC[C@]3(CCC(=O)[C@H]32)[C@@H](C)[C@@H]1O` are 1 µg/mL (≈ 1.5 µM), 8 µg/mL (≈ 12 µM), 2 µg/mL (≈ 3.01 µM) and greater than 32 µg/mL.
For the compound `C=C[C@]1(C)C[C@@H](OC(=O)CN2CCN(C(=O)CN3CCN(c4ccccc4C)CC3)CC2)[C@]2(C)[C@H](C)CC[C@]3(CCC(=O)[C@H]32)[C@@H](C)[C@@H]1O`, the MIC against Staphylococcus aureus [1] was 0.0625 µg/mL (≈ 0.0943 µM); against Enterococcus faecalis it was 2 µg/mL (≈ 3.02 µM); with Staphylococcus aureus [2], 0.25 µg/mL (≈ 0.377 µM); with Enterococcus faecium it was greater than 32 µg/mL.
As for `C=C[C@]1(C)C[C@@H](OC(=O)CN2CCN(C(=O)CN3CCN(c4cccc(Cl)c4)CC3)CC2)[C@]2(C)[C@H](C)CC[C@]3(CCC(=O)[C@H]32)[C@@H](C)[C@@H]1O`, the MIC is 0.03 µg/mL (≈ 0.0439 µM) in the experiment on Staphylococcus aureus [1], 2 µg/mL (≈ 2.93 µM) in the experiment on Enterococcus faecalis, 0.25 µg/mL (≈ 0.366 µM) with Staphylococcus aureus [2] and greater than 32 µg/mL in the experiment on Enterococcus faecium.
In the case of `C=C[C@]1(C)C[C@@H](OC(=O)CN2CCN(C(=O)CN3CCN(c4cccc(O)c4)CC3)CC2)[C@]2(C)[C@H](C)CC[C@]3(CCC(=O)[C@H]32)[C@@H](C)[C@@H]1O`, the minimum inhibitory concentration (MIC) with Staphylococcus aureus [1] was 0.25 µg/mL (≈ 0.376 µM); in the experiment on Enterococcus faecalis it was 2 µg/mL (≈ 3.01 µM); against Staphylococcus aureus [2], 0.5 µg/mL (≈ 0.752 µM); with Enterococcus faecium, greater than 32 µg/mL.
For `C=C[C@]1(C)C[C@@H](OC(=O)CN2CCN(C(=O)CN3CCN(c4ccccc4O)CC3)CC2)[C@]2(C)[C@H](C)CC[C@]3(CCC(=O)[C@H]32)[C@@H](C)[C@@H]1O` the same measures were 0.5 µg/mL (≈ 0.752 µM), 2 µg/mL (≈ 3.01 µM), 1 µg/mL (≈ 1.5 µM) and greater than 32 µg/mL.

Usually MIC stands for the smallest concentration in the dilution series that meets the test's criterion for growth inhibition.
